Laboratory results taken from ChEMBL document CHEMBL4024754, “Development of Potent, Protease-Resistant Agonists of the Parathyroid Hormone Receptor with Broad β Residue Distribution” (J Med Chem, 2017).
The source made the active and inactive calls. No cut-off for these calls is given here. Numbered stars: 1 amine (or outer) side, 2 acyl side, 3 side chain; on linkers, the order of the positions; unused ones are H or OH. Square brackets hold non-standard residues; d marks the D form. Peptide text beside a SMILES is read from it. * marks the point of attachment. NH(1S,2S-2-CONH2-cPent) = NC(=O)[C@H]1CCC[C@@H]1N*; ACPC(1S,2S) = N[C@H]1CCC[C@@H]1C(=O)*; X1 = O=C([C@H]1CCC[C@@H]1N[*:1])[*:2]; X2 = O=C([C@H]1CNC[C@@H]1N[*:1])[*:2]; hArg = N=C(N)NCCCC[C@H](N)C(=O)O; Aib = CC(C)(N)C(=O)O

Tests used:
[1] = molecular target: T1, Parathyroid hormone/parathyroid hormone-related peptide receptor (Homo sapiens, UniProt Q03431); assay: Agonist activity at human PTH1 receptor expressed in human GP2.3 cells assessed as induction of cAMP after 12 to 20 mins by luciferase reporter gene assay; assay type: functional, cell-based; details: read-out: EC50
T1 sequence (Q03431 whole entry): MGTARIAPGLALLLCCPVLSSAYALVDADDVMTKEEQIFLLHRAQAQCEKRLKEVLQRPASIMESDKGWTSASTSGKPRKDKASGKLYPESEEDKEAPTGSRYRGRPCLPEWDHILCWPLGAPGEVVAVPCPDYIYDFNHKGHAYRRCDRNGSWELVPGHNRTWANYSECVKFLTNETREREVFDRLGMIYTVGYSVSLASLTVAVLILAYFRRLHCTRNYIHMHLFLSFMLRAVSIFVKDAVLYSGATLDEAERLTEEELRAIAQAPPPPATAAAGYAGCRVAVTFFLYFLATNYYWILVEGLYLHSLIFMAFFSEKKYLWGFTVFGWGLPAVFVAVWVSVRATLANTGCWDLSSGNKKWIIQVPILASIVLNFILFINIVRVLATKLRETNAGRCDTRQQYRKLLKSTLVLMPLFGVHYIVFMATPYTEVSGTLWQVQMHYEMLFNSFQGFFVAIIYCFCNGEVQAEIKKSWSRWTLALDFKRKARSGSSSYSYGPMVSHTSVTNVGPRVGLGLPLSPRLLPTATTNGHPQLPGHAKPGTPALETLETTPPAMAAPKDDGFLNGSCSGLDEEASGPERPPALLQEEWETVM

[2] = molecular target: T2, Parathyroid hormone/parathyroid hormone-related peptide receptor (Homo sapiens) (UniProt Q03431); assay: Agonist activity at human PTH1 receptor expressed in human GP2.3 cells assessed as induction of cAMP at 0.1 to 100 nM preincubated with protease activity quenched SGF up to 4 hrs followed by compound transfer to GP2.3 cells by luciferase reporter gene assay; assay type: functional, cell-based
T2 sequence (whole entry): T1 sequence (Q03431 whole entry)
Outline: (§1)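 Control samples: simulated gastric fluid neutralized with 10× PBS, or intestinal fluid mixed with acetonitrile/TFA quench solution, before adding peptide. Gastric controls held up to 4 h. Then diluted and tested on luciferin-loaded GP2.3 cells at 100−0.1 nM final, alongside freshly prepared peptide.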

Blood = assay: Drug level in CD1 mouse blood at 20 nmol/kg, sc measured up to 2 hrs; assay type: ADME, organism-based; details: in vivo
Outline: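 Female CD1 mice, n = 5, 20 nmol/kg subcutaneously in citrate/NaCl/Tween-80 vehicle, pH 5.0. 2 μL serum from timed bleeds, mixed with CO2-independent medium, added to GP2.3 cells. Luminescence converted to peptide concentration via a standard curve.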

[3] = molecular target: T2, Parathyroid hormone/parathyroid hormone-related peptide receptor (Homo sapiens); assay: Agonist activity at human PTH1 receptor expressed in human GP2.3 cells assessed as induction of cAMP after 12 to 20 mins by luciferase reporter gene assay relative to PTH(1 to 34 residues)-NH2; assay type: functional, cell-based
[4] = molecular target: T2, Parathyroid hormone/parathyroid hormone-related peptide receptor (Homo sapiens); assay: Agonist activity at human PTH1 receptor expressed in human GP2.3 cells assessed as induction of cAMP at 0.1 to 100 nM preincubated with SGF for 4 hrs followed by compound transfer to GP2.3 cells by luciferase reporter gene assay; assay type: functional, cell-based
Outline: (§2)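 Peptide at 200 μM (from 1 mM stock in 10 mM acetic acid) incubated at 37 °C in fresh SGF (NaCl, porcine pepsin, HCl, pH ~1.2). Quenched by 10× PBS to neutral pH (40 μM). Duplicate reactions. Intact peptide measured by RP-HPLC peak area. For bioactivity, samples diluted into CO2-independent medium and added to luciferin-loaded GP2.3 cells at 100 nM−0.1 nM final.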

[5] = molecular target: T2, Parathyroid hormone/parathyroid hormone-related peptide receptor (Homo sapiens); assay: Agonist activity at human PTH1 receptor expressed in human GP2.3 cells assessed as induction of cAMP at 12 uM preincubated with Sprague-Dawley rat kidney homogenates for 60 mins followed by compound transfer to GP2.3 cells measured after 12 to 20 mins by luciferase reporter gene assay; assay type: functional, cell-based
Outline: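 Female Sprague-Dawley rat kidney homogenate (50 mM Tris-HCl pH 7.4, 2000g supernatant). 1 mM peptide stock diluted 1:85 (~12 μM), incubated at indicated times. Quenched 1:1 with acetonitrile/TFA solution, diluted to 1000−1 nM, and added 1:10 to GP2.3 cells preincubated 30 min with 0.5 mM D-luciferin. Sigmoidal variable-slope fit. Two replicates.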

[6] = Drug metabolism in Sprague-Dawley rat kidney homogenates assessed as protease-mediated metabolite formation at 12 uM after 4 hrs by MALDI-TOF-MS analysis; assay type: ADME, tissue-based; details: tissue homogenate
Outline: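 Perfused female Sprague-Dawley kidney homogenate in 50 mM Tris-HCl pH 7.4, diluted to 2.5 mg protein/mL. Peptide spiked at 50 μg/mL (~12 μM) and incubated at 37 °C. Timed samples quenched with equal volume 1% TFA, centrifuged, dried, reconstituted in 0.1% formic acid, mixed with DHB matrix. Fragments identified by MALDI-TOF MS.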

[7] = Half life in Sprague-Dawley rat kidney homogenates at 12 uM by HPLC-MS analysis; assay type: ADME, tissue-based
Outline: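 Kidney homogenate (2.5 mg protein/mL, pH 7.4 Tris) spiked with peptide at 50 μg/mL (~12 μM), 37 °C, sampled 0−120 min. […] C18 UHPLC–Orbitrap MS quantified via y32 ion area ratio against calibration standards. Exponential decay fit, mean ± SD of two replicates.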

[8] = molecular target: T2, Parathyroid hormone/parathyroid hormone-related peptide receptor (Homo sapiens); assay: Agonist activity at human PTH1 receptor expressed in human GP2.3 cells assessed as induction of cAMP at 0.1 to 100 nM preincubated with protease activity quenched SIF followed by compound transfer to GP2.3 cells by luciferase reporter gene assay; assay type: functional, cell-based; outline: as §1
pepsin = assay: Stability in simulated gastric fluid assessed as pig pepsin-mediated proteolysis by measuring half life at 40 uM by RP-HPLC analysis; assay type: ADME, Sus scrofa; details: simulated gastric fluid with pig pepsin; outline: as §2
Mus musculus [9] = assay: In vivo induction of excessive bloodstream calcium concentration in CD1 mouse at 20 nmol/kg, sc after 2 hrs by Ca2+/pH analyzer; assay type: organism-based
Outline: (§3)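 Female CD1 mice (9−12 weeks), n = 5, given 20 nmol/kg subcutaneously in 10 mM citrate/150 mM NaCl/0.05% Tween-80, pH 5.0. Tail vein blood taken before and at times after dosing. Ca2+ measured by Ca2+/pH analyzer. One-way ANOVA with Dunnett's test vs vehicle. Mean ± SEM.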

Mus musculus [10] = assay: In vivo induction of excessive bloodstream calcium concentration in CD1 mouse at 20 nmol/kg, sc up to 2 hrs by Ca2+/pH analyzer; assay type: organism-based; outline: as §3
[11] = molecular target: T2, Parathyroid hormone/parathyroid hormone-related peptide receptor (Homo sapiens); assay: Displacement of [125I]-PTH(1 to 34 residues) from R0 state of human PTHR1 expressed in African green monkey COS7 cell membranes incubated for >1 hr in presence of GTPgammaS by gamma radiation method
[12] = molecular target: T2, Parathyroid hormone/parathyroid hormone-related peptide receptor (Homo sapiens); assay: Agonist activity at human PTH1 receptor expressed in human GP2.3 cells assessed as induction of cAMP at 0.1 to 100 nM preincubated with SIF for 10 mins followed by compound transfer to GP2.3 cells by luciferase reporter gene assay; assay type: functional, cell-based
Outline: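 Simulated intestinal fluid containing pancreatin, pH 6.8, prepared fresh and kept at 37 °C. Peptide incubated in it as for gastric fluid. Quenched 1:1 with 50% acetonitrile/1% TFA. Quenched samples serially diluted in CO2-independent medium and applied to luciferin-preloaded GP2.3 cells at 100−0.1 nM final. Luminescence read. Two technical replicates.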

For CSCC[C@H](NC(=O)[C@H]1CCC[C@@H]1NC(=O)[C@H](CCC(N)=O)NC(=O)[C@H]1CCC[C@@H]1NC(=O)[C@H](CCC(=O)O)NC(=O)C(C)(C)NC(=O)[C@@H](NC(=O)[C@H]1CCC[C@@H]1N)C(C)C)C(=O)N[C@@H](Cc1cnc[nH]1)C(=O)N[C@@H](CCC(N)=O)C(=O)N[C@@H](CCCCNC(=N)N)C(=O)N[C@@H](C)C(=O)N[C@@H](CCCCN)C(=O)N[C@H]1CCC[C@@H]1C(=O)N[C@@H](CC(C)C)C(=O)N[C@@H](CC(N)=O)C(=O)N[C@@H](CO)C(=O)N[C@H]1CCC[C@@H]1C(=O)N[C@@H](CCCNC(=N)N)C(=O)N[C@@H](CCCNC(=N)N)C(=O)N[C@H](C(=O)N[C@H]1CNC[C@@H]1C(=O)N[C@@H](Cc1c[nH]c2ccccc12)C(=O)N[C@@H](CC(C)C)C(=O)N[C@@H](CCCNC(=N)N)C(=O)N[C@H]1CNC[C@@H]1C(=O)N[C@@H](CCCCN)C(=O)N[C@@H](CC(C)C)C(=O)N[C@@H](CCC(N)=O)C(=O)N[C@H]1CCC[C@@H]1C(=O)N[C@H](C(=O)N[C@@H](Cc1cnc[nH]1)C(=O)N[C@@H](CC(N)=O)C(=O)N[C@H]1CCC[C@@H]1C(N)=O)C(C)C)C(C)C ({ACPC(1S,2S)}-V[Aib]E[X1]Q[X1]MHQ[hArg]AK[X1]LNS[X1]RRV[X2]WLR[X2]KLQ[X1]VHN-{NH(1S,2S-2-CONH2-cPent)}), the EC50 [1] was 0.48 to 0.78 nM, the Activity [2] was “Active” and the Drug uptake (Blood) was “Not Active”. For the same molecule, the fold change (FC) [3] was 7.1 to 9.5, the Activity [4] was “Active” and the Activity [5] was “Active”. The Drug metabolism [6] was “Metabolite_Notdetected”, the half-life at 12 µM [7] was 0.517 h and the Activity [8] was “Active”. For the same molecule, the half-life at 40 µM (pepsin) was 4 h, the Activity (Mus musculus [9]) was “Non-Toxic” and the Activity (Mus musculus [10]) was “Toxic”. The inhibition [11] was “Active” and the Activity [12] was “Active”.
